{"data": "Published values collected from several papers", "target": "Ephrin type-B receptor 6 (EPHB6, Homo sapiens, UniProt O15197)", "Residues used in one study (O15197 32-1021)": "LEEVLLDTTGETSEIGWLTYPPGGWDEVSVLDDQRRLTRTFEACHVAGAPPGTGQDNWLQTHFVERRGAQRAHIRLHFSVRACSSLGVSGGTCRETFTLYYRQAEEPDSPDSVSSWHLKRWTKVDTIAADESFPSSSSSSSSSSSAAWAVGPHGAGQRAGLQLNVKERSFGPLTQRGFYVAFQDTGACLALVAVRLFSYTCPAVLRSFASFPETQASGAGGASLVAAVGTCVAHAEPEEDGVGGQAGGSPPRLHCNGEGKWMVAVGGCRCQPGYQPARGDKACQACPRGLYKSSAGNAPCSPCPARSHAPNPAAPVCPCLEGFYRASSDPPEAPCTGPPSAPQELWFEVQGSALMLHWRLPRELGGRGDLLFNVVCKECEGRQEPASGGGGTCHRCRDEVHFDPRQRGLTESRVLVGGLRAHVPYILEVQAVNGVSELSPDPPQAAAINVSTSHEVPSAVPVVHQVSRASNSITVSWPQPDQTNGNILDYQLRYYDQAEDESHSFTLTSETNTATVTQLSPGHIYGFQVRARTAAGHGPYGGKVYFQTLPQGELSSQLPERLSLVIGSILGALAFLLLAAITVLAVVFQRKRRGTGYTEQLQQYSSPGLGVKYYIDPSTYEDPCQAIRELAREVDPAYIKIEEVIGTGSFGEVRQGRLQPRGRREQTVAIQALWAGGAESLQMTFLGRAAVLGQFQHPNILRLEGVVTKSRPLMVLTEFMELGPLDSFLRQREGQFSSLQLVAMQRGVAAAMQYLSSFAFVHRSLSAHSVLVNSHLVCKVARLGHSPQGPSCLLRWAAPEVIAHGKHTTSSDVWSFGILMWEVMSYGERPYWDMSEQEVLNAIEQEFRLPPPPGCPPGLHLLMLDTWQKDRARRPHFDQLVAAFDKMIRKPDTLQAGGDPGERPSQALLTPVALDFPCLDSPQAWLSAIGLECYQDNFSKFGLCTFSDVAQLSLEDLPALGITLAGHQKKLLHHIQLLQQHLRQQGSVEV", "note": "Compare with care: the assays were run in different laboratories."}
{"SMILES": "C[C@H](NC(=O)c1cnc2n1[C@](C)(Cc1ccc(C#N)cc1)C(=O)N2c1cc(Cl)c(F)c(Cl)c1)C(=O)NC1(c2ccccn2)CC1", "assay": "cell-free assay, competition with immobilised ligand", "conditions": "1 µM", "remaining binding": "100%"}
{"SMILES": "COc1ccnn2ncc(-c3ccnc(N(C)C)n3)c12", "assay": "binding", "conditions": "1 µM", "remaining binding": "27%"}
{"SMILES": "CN(c1ccnc(CNc2nc(Nc3ccc4c(c3)CC(=O)N4)ncc2C(F)(F)F)n1)S(C)(=O)=O", "assay": "cell-free assay, competition with immobilised ligand", "conditions": "1 µM", "remaining binding": "54%"}
{"SMILES": "Nc1ncc2c(n1)-c1c([nH]c3ccc(C#CC4CC4)cc13)CCCC2", "assay": "binding, competition with immobilised ligand", "conditions": "1 µM", "remaining binding": "84%"}
{"SMILES": "O=C(Nc1cccnn1)N1CC(C/C=C/c2cncc(Oc3ccc(C(F)(F)F)cn3)n2)C1", "assay": "cell-free assay, competition with immobilised ligand", "conditions": "1 µM", "remaining binding": "87%"}
{"SMILES": "COc1cnc(Nc2cccc(S(N)(=O)=O)c2)nc1N1CCN(c2ccccc2)C(=O)C1", "assay": "binding, competition with immobilised ligand", "conditions": "1 µM", "remaining binding": "90%"}
{"SMILES": "CN(CCCC(F)(F)F)c1nccc(-c2cnn3ncccc23)n1", "assay": "binding", "conditions": "1 µM", "remaining binding": "100%"}
{"SMILES": "CCN1CCN(Cc2ccc(C(=O)Nc3ccc(C)c(Oc4ccc5c(c4)CC(=O)N5)c3)cc2C(F)(F)F)CC1", "assay": "binding, competition with immobilised ligand", "conditions": "1 µM", "remaining binding": "91%"}
{"SMILES": "CN(c1nccc(-c2cnn3ncccc23)n1)C1CC1", "assay": "binding", "conditions": "1 µM", "remaining binding": "100%"}
{"SMILES": "O=C(Nc1c[nH]nc1C(=O)NC1CCNCC1)c1cc(F)cc(F)c1", "assay": "binding, competition with immobilised ligand", "conditions": "1 µM", "remaining binding": "100%"}
{"SMILES": "Cc1cnc(Nc2ccc(C(=O)N3CCC(N4CCCC4)CC3)cc2)nc1-c1cc2ccccc2s1", "assay": "binding, competition with immobilised ligand", "conditions": "1 µM", "remaining binding": "3.3%"}
{"SMILES": "CN(C)c1ncc(F)c(-c2cnn3ncccc23)n1", "assay": "binding", "conditions": "1 µM", "remaining binding": "77%"}
{"SMILES": "Cc1nc(N2CC[C@@H](O)C2)ncc1-c1cc(C(F)(F)F)cc2[nH]ncc12", "assay": "binding, competition with immobilised ligand", "conditions": "1 µM", "remaining binding": "36%"}
{"SMILES": "O=C(c1ccc(Nc2ncc(Cl)c(-c3ccc(Cl)s3)n2)cc1)N1CCC(N2CCCC2)CC1", "assay": "binding, competition with immobilised ligand", "conditions": "1 µM", "remaining binding": "0%"}
{"SMILES": "CNC(=O)c1ccc(Nc2ncc(C(F)(F)F)c(NCc3nccnc3N(C)S(C)(=O)=O)n2)cc1", "assay": "cell-free assay, competition with immobilised ligand", "conditions": "0.1 µM", "remaining binding": "100%"}
{"SMILES": "O=C(NCCCN1CCOCC1)c1ccc(Nc2nccc(-c3cc4ccccc4s3)n2)cc1", "assay": "binding, competition with immobilised ligand", "conditions": "1 µM", "remaining binding": "18%"}
{"SMILES": "N[C@H]1CCN(c2nccc(-c3cnn4ncccc34)n2)C1", "assay": "binding", "conditions": "1 µM", "remaining binding": "56%"}
{"SMILES": "c1cncc(-c2cccc(Nc3nccc(NC4CCCCC4)n3)c2)c1", "assay": "binding, competition with immobilised ligand", "conditions": "10 µM", "remaining binding": "1.6%"}
{"SMILES": "C[C@H]1CCN(c2nccc(-c3cnn4ncccc34)n2)C1", "assay": "binding", "conditions": "1 µM", "remaining binding": "85%"}
{"SMILES": "O=C(O)[C@@H]1[C@@H](Cn2nnc3ccccc3c2=O)CC[C@H]1C(=O)c1ccc(OCCC2CCOCC2)cc1", "assay": "cell-free assay, competition with immobilised ligand", "conditions": "1 µM", "remaining binding": "100%"}
{"SMILES": "F[C@@H]1CCN(c2nccc(-c3cnn4ncccc34)n2)C1", "assay": "binding", "conditions": "1 µM", "remaining binding": "100%"}
{"SMILES": "C=CC(=O)N1CCC(C(=O)NCC(=O)N2CCN(c3nc(-c4cnc(N)nc4C(F)F)nc(N4CCOCC4)n3)CC2)CC1", "assay": "binding, competition with immobilised ligand", "conditions": "1 µM", "remaining binding": "65%"}
